These results are taken from ChEMBL document CHEMBL1144696, “Overcoming drug resistance to heme-targeted antimalarials by systematic side chain variation of 7-chloro-4-aminoquinolines” (J Med Chem, 2008).

As a reminder, the IC50 is the concentration that inhibits the measured activity by half.

In assay [1] the test system is Plasmodium falciparum. Put plainly: Antiplasmodial activity against chloroquine-resistant Plasmodium falciparum Dd2 after 72 hrs by SYBR green 1 assay. The conditions noted are these: Dd2, 72 h. Type of assay: functional, organism-based. In outline: (§1)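 P. falciparum growth inhibition measured by SYBR Green I intercalation. Each strain was tested separately. IC50 calculated from triplicate experiments. Values are averages of two separate determinations, each run in triplicate.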

The subject of assay [2] is Plasmodium falciparum. Put plainly: Antiplasmodial activity against chloroquine-sensitive Plasmodium falciparum GCO3 after 72 hrs by SYBR green 1 assay. The format is functional, organism-based. The conditions noted are these: GCO3, 72 h. In outline: as §1
Assay [3] has as its system Plasmodium falciparum. Put plainly: Selectivity for chloroquine-resistant Plasmodium falciparum Dd2 over chloroquine-sensitive Plasmodium falciparum HB3 as IC50 ratio by SYBR green assay. Type of assay: functional. In short, it runs like this:
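Selectivity index is IC50 for Dd2 divided by IC50 for HB3. Both IC50s come from the SYBR Green I assay, averaging two determinations each run in triplicate.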

For assay [4], the system named is Plasmodium falciparum. Put plainly: Antiplasmodial activity against chloroquine-resistant Plasmodium falciparum FCB after 72 hrs by SYBR green 1 assay. Type of assay: functional, organism-based. In short, it runs like this: as §1
In assay [5] the test system is Plasmodium falciparum. Put plainly: Selectivity index for chloroquine-resistant Plasmodium falciparum FCB to chloroquine-sensitive Plasmodium falciparum GCO3 by SYBR green IC50 ratio. Type of assay: functional.
Assay [6] deals with Plasmodium falciparum. Put plainly: Antiplasmodial activity against chloroquine-sensitive Plasmodium falciparum HB3 after 72 hrs by SYBR green 1 assay. Conditions: HB3, 72 h. The format is functional, organism-based. In short, it runs like this:
as §1

For `CC(C)NC1CCC(Nc2ccnc3cc(Cl)ccc23)CC1` (centres undefined), the IC50 in assay [1] stood at 75.7 nM; in assay [2] it was 19.5 nM; in assay [4], 66 nM; in assay [6] it was 31.3 nM. In addition, the “Ratio IC50” value is on record as 2.42 in assay [3] and 3.89 in assay [5].
Consider `CC(C)N(CCCN(CCCN(C(C)C)C(C)C)c1ccnc2cc(Cl)ccc12)C(C)C`, for which the IC50 was 99.8 nM in assay [1], 42.4 nM in assay [2], 104 nM in assay [4] and 44.1 nM in assay [6]. Moreover, the results for the “Ratio IC50” value in assay [3] and in assay [5] were 2.26 and 2.45, respectively.
`CCN(CC)CCCN(CC)CCNc1ccnc2cc(Cl)ccc12`: the concentration for half-maximal inhibition (IC50) in assay [1] came to 31.2 nM; in assay [2] it was 37.7 nM; in assay [4], 52.7 nM; in assay [6], 27.3 nM.
Turning to `CCN(CC)CCCNCCCCNc1ccnc2cc(Cl)ccc12`, the IC50 was 170 nM in assay [1], 139 nM in assay [2], 189 nM in assay [4] and 72.5 nM in assay [6]. Also, the “Ratio IC50” value is 2.34 in assay [3] and 1.36 in assay [5].
For the compound `CCN(CC)CCCNCCCCCCNc1ccnc2cc(Cl)ccc12`, the IC50 in assay [1] turned out to be 269 nM; in assay [2] it was 129 nM; in assay [4] it was 216 nM; in assay [6] it was 82.8 nM. Besides, the “Ratio IC50” value in assay [3] stood at 3.25; in assay [5], 1.67.
On to `CCN(CC)CCCNCCNc1ccnc2cc(Cl)ccc12`, for which the 50% inhibitory concentration (IC50) turned out to be 129 nM in assay [1], 118 nM in assay [2], 146 nM in assay [4] and 29.2 nM in assay [6].
With `CCN(CC)CCCNCCCNc1ccnc2cc(Cl)ccc12`, the IC50 stood at 56.3 nM in assay [1], 64.8 nM in assay [2], 73.7 nM in assay [4] and 27.3 nM in assay [6]. Moreover, the entries for the “Ratio IC50” value in assay [3] and in assay [5] were 2.06 and 1.14, respectively.
For `CC(C)N(CCCCN(CCCCN(C(C)C)C(C)C)c1ccnc2cc(Cl)ccc12)C(C)C`, the half-maximal inhibitory concentration (IC50) was 2550 nM in assay [1], 1510 nM in assay [2], 2220 nM in assay [4] and 1310 nM in assay [6]. Moreover, the results for the “Ratio IC50” value in assay [3] and in assay [5] were 1.94 and 1.47, respectively.
`CCN(CC)CCCCN(CCCCN(CC)CC)c1ccnc2cc(Cl)ccc12`: the half-maximal inhibitory concentration (IC50) was 882 nM in assay [1], 517 nM in assay [2], 1060 nM in assay [4] and 716 nM in assay [6]. Besides, the “Ratio IC50” value in assay [3] was determined as 1.23; in assay [5], 2.05.
In the case of `CCN(CC)CCCN(CC)CCCCCNc1ccnc2cc(Cl)ccc12`, the IC50 in assay [1] was determined as 43.4 nM; in assay [2] it was 55.2 nM; in assay [4], 66.8 nM; in assay [6], 15.7 nM. The “Ratio IC50” value in assay [3] is given as 2.76; in assay [5], 1.21.
As for `CCN(CC)CCCN(CC)CCCNc1ccnc2cc(Cl)ccc12`, the IC50 in assay [1] worked out at 28.1 nM; in assay [2], 27.6 nM; in assay [4] it was 49.1 nM; in assay [6], 21.2 nM. The entries for the “Ratio IC50” value in assay [3] and in assay [5] were 1.33 and 1.78, respectively.
Consider `CCN(CC)C1CCCC(Nc2ccnc3cc(Cl)ccc23)C1` (centres undefined), for which the IC50 worked out at 80 nM in assay [1], 40.6 nM in assay [2], 113 nM in assay [4] and 26.3 nM in assay [6]. Moreover, the “Ratio IC50” value in assay [3] turned out to be 3.04; in assay [5] it was 2.78.
`CCN(CC)CCCN(CC)CCCCNc1ccnc2cc(Cl)ccc12`: the IC50 was determined as 84.6 nM in assay [1], 87.4 nM in assay [2], 156 nM in assay [4] and 24.1 nM in assay [6]. Also, the results for the “Ratio IC50” value in assay [3] and in assay [5] were 3.52 and 1.78, respectively.
Take `CC(C)NC1CCCC(Nc2ccnc3cc(Cl)ccc23)C1` (centres undefined): the IC50 in assay [1] stood at 76.1 nM; in assay [2] it was 26.1 nM; in assay [4], 110 nM; in assay [6] it was 27.8 nM. The “Ratio IC50” value was found to be 2.74 in assay [3] and 4.21 in assay [5].
With `CCN(CC)CCCNCCCCCNc1ccnc2cc(Cl)ccc12`, the concentration for half-maximal inhibition (IC50) in assay [1] was 103 nM; in assay [2] it was 68.7 nM; in assay [4] it was 97.3 nM; in assay [6], 46 nM. Besides, the “Ratio IC50” value in assay [3] is reported as 2.25; in assay [5], 1.42.
For `CCN(CC)CCCN(CC)CCCCCCNc1ccnc2cc(Cl)ccc12`, the concentration for half-maximal inhibition (IC50) in assay [1] turned out to be 274 nM; in assay [2] it was 175 nM; in assay [4], 263 nM; in assay [6] it was 62.9 nM. In addition, the figures for the “Ratio IC50” value in assay [3] and in assay [5] were 4.36 and 1.5, respectively.
As to `CCN(CC)C1CCC(Nc2ccnc3cc(Cl)ccc23)CC1` (centres undefined), the IC50 in assay [1] was found to be 51.8 nM; in assay [2], 32 nM; in assay [4] it was 57.6 nM; in assay [6] it was 25.5 nM. Besides, the “Ratio IC50” value was found to be 2.03 in assay [3] and 1.8 in assay [5].
In the case of `CCN(CC)CCCN(CCCN(CC)CC)c1ccnc2cc(Cl)ccc12`, the IC50 in assay [1] is 128 nM; in assay [2], 96.6 nM; in assay [4] it was 186 nM; in assay [6] it was 187 nM. For the same compound, the results for the “Ratio IC50” value in assay [3] and in assay [5] were 0.68 and 1.92, respectively.
